Assay results as given in ChEMBL document CHEMBL5260844, “Optimization of PDE3A Modulators for SLFN12-Dependent Cancer Cell Killing” (ACS Med Chem Lett, 2019).
≈ marks a conversion by molar mass, not a printed value. Structures can show the parent of a compound that is named as a salt. Each block holds one compound with its values, some of them ahead of it. Calls of active or inactive are those of the source. The rule behind the calls is not given here.

Columns and labels:
[1] = system: SK-MEL3; assay: Cytotoxicity against human SK-MEL3 cells assessed as cell growth inhibition upto 10 uM measured after 48 hrs by […] reagent based assay; type: functional; details: SK-MEL3, 48 h
[2] = system: HCT-116; assay: Cytotoxicity against human HCT-116 cells assessed as cell growth inhibition upto 10 uM measured after 48 hrs by […] reagent based assay; type: functional
Procedure, shortened: (§1)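 Counterscreen viability assay in HCT116 colorectal cancer cells and IMR90 normal lung fibroblasts, run alongside DNMDP-sensitive lines.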

[3] = system: IMR-90; assay: Cytotoxicity against human IMR-90 cells assessed as cell growth inhibition upto 10 uM measured after 48 hrs by […] reagent based assay; type: functional; procedure, shortened: as §1
[4] = molecular target: cGMP-inhibited 3',5'-cyclic phosphodiesterase 3A (Homo sapiens, UniProt Q14432); assay: Inhibition of human N-terminal His-GST-tagged recombinant PDE3A (669-end residues) using fluorescent labelled cAMP as substrate
cGMP-inhibited 3',5'-cyclic phosphodiesterase 3A, sequence (Q14432 whole entry): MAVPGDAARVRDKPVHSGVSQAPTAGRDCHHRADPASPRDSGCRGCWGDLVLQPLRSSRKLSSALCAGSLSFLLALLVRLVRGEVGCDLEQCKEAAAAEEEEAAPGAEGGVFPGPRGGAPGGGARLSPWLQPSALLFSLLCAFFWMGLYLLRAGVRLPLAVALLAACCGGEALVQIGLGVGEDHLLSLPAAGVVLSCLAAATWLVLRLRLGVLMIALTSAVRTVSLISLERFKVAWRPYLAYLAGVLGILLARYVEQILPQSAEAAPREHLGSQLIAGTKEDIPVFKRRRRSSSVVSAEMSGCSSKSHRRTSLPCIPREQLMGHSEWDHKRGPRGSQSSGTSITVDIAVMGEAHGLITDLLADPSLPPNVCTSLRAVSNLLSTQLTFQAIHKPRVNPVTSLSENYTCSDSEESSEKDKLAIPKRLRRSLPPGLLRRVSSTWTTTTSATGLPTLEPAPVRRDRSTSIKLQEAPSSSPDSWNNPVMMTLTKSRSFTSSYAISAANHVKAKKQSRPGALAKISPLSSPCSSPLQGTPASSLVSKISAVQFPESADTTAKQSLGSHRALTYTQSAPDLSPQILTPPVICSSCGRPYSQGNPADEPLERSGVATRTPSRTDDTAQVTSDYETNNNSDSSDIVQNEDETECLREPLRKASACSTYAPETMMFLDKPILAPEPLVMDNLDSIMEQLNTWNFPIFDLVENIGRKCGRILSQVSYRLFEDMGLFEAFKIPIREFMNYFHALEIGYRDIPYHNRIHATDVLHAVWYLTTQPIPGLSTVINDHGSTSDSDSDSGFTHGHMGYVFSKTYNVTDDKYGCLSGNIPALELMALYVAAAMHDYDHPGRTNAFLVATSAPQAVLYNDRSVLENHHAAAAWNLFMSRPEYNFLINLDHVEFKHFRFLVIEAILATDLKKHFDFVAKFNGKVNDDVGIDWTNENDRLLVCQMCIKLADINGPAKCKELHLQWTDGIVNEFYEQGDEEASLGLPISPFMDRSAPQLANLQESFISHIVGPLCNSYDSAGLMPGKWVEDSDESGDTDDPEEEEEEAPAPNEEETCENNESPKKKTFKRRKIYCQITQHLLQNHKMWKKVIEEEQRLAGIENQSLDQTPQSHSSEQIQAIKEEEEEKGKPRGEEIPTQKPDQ

[5] = molecular target: cGMP-inhibited 3',5'-cyclic phosphodiesterase 3B (Homo sapiens, UniProt Q13370); assay: Inhibition of human recombinant PDE3B
cGMP-inhibited 3',5'-cyclic phosphodiesterase 3B, sequence (Q13370 whole entry): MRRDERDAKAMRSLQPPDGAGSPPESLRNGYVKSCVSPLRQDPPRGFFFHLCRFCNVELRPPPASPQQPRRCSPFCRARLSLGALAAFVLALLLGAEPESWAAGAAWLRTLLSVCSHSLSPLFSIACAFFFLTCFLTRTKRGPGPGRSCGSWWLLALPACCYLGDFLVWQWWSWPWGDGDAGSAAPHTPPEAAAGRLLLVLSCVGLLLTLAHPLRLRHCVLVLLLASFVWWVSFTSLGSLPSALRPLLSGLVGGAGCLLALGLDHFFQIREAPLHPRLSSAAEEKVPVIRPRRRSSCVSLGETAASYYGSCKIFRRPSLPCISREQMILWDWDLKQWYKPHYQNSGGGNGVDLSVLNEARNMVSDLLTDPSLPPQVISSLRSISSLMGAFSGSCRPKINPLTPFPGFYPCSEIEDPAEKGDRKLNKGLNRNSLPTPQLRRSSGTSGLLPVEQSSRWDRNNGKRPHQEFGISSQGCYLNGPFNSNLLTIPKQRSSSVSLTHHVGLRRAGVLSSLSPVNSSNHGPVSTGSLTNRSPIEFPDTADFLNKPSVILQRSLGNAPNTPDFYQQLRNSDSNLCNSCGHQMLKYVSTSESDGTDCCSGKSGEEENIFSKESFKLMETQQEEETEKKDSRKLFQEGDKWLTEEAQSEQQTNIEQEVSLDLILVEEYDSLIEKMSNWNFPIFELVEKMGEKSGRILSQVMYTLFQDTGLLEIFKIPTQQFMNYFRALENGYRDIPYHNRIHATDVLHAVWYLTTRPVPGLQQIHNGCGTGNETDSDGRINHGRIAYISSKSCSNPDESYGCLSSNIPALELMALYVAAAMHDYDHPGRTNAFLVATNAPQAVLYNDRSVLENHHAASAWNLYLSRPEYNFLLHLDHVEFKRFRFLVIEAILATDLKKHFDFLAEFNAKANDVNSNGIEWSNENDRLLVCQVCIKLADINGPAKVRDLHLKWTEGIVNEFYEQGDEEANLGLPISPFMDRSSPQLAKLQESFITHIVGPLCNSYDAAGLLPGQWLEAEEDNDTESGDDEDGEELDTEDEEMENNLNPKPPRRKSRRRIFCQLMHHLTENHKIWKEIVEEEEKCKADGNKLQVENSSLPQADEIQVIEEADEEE

[6] = molecular target: Ribonuclease SLFN12 (Homo sapiens) (UniProt Q8IYM2); assay: Stabilization of PDE3A/V5-epitope tagged SLFN12 interaction in human HeLa cells at 10 uM incubated for 8 hrs by immunoblotting analysis; type: cell-based
Ribonuclease SLFN12 (Homo sapiens), sequence (Q8IYM2 whole entry): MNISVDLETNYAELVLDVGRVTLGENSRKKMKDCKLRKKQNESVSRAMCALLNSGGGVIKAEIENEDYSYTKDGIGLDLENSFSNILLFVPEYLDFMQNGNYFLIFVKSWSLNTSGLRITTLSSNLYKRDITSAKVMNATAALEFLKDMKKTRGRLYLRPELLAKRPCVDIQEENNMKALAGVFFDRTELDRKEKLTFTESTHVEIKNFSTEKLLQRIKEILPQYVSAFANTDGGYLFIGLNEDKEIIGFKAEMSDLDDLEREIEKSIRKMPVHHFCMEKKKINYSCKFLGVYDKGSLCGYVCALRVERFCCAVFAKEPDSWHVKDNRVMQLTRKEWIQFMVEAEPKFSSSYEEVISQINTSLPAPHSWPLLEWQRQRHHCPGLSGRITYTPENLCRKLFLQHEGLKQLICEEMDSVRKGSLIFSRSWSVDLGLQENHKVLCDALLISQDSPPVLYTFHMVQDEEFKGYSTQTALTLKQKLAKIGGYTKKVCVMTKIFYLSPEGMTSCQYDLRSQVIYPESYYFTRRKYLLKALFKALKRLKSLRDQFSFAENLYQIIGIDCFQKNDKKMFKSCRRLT
Procedure, shortened: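 HeLa cells transfected with a plasmid expressing V5-tagged SLFN12, then exposed to 10 µM compound for 8 h. Lysates immunoprecipitated with anti-PDE3A antibody for endogenous PDE3A. Co-precipitated SLFN12-V5 detected by immunoblot with anti-V5 antibody.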

[7] = Microsomal stability in human liver microsomes assessed as parent compound remaining measured after 1 hr in presence of NADPH by UHPLC-MS analysis; type: ADME, Microsome; details: read-out: Stability
Procedure, shortened: (§2)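 Test compound incubated with human or mouse liver microsomes. Percent remaining at 1 h reported as the average of three values.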

[8] = Microsomal stability in mouse liver microsomes assessed as parent compound remaining at 1 uM measured after 1 hr in presence of NADPH by UHPLC-MS analysis; type: ADME, Microsome; details: read-out: Stability; procedure, shortened: as §2
[9] = Plasma protein binding in human incubated for 5 hrs by UPLC-MS method; type: ADME, cell-free; details: read-out: PPB (converted)
Procedure, shortened: (§3)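 Plasma protein binding, human and mouse, reported as % bound, average of three values.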

[10] = Plasma protein binding in mouse incubated for 5 hrs by UPLC-MS method; type: ADME, cell-free; details: read-out: PPB (converted); procedure, shortened: as §3
[11] = Stability in human plasma assessed as parent compound remaining after 5 hrs; type: ADME, cell-free; details: read-out: Stability
Procedure, shortened: (§4)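 Human or mouse plasma incubation. Percent parent remaining at 5 h, average of three values.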

[12] = Stability in mouse plasma assessed as parent compound remaining after 5 hrs; type: ADME, cell-free; details: read-out: Stability; procedure, shortened: as §4
[13] = system: A549; assay: Cytotoxicity against human A549 cells assessed as cell growth inhibition upto 10 uM measured after 3 days by […] reagent based assay; details: time 72.0 hrs
[14] = molecular target: 3',5'-cyclic-AMP phosphodiesterase 4B (Homo sapiens) (UniProt Q07343); assay: Inhibition of PDE4B (unknown origin) by 3H-cAMP scintillation proximity assay
[15] = molecular target: cGMP-specific 3',5'-cyclic phosphodiesterase (Homo sapiens) (UniProt O76074); assay: Inhibition of PDE5 (unknown origin) by 3H-cAMP scintillation proximity assay
[16] = molecular target: Phosphodiesterase 6 (Homo sapiens) (UniProt Q13956+P18545+P35913+O43924+P16499+P51160); assay: Inhibition of PDE6 (unknown origin) by 3H-cAMP scintillation proximity assay; type: protein assay
[17] = Toxicity in NMRI nude mouse assessed as tolerance at 10 mg/kg, po administered twice daily for 44 days; type: organism-based; details: in vivo, 1056 h, time 44 day
Procedure, shortened: (§5)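 Female NMRI nude mice carrying subcutaneous SK-MEL-3 xenografts, given the compound orally at 10 or 20 mg/kg twice daily, or 50 mg/kg once daily. Tolerance judged by body weight loss (>10% critical) and toxicities.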

[18] = Toxicity in NMRI nude mouse assessed as tolerance at 20 mg/kg, po administered twice daily for 44 days; type: organism-based; details: in vivo, 1056 h, time 44 day; procedure, shortened: as §5
[19] = Toxicity in NMRI nude mouse assessed as tolerance at 50 mg/kg, po administered once daily for 44 days; type: organism-based; details: in vivo, 1056 h, time 44 day; procedure, shortened: as §5
[20] = system: SK-MEL3; assay: Antitumor activity against human SK-MEL3 cells xenografted in NMRI nude mouse assessed as tumor weight by measuring tumor to control ratio at 50 mg/kg, po administered once daily for 44 days; type: functional; details: time 44 day
Procedure, shortened: (§6)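 SK-MEL-3 melanoma cells inoculated subcutaneously into female NMRI nude mice. Oral dosing at 10 or 20 mg/kg twice daily, or 50 mg/kg once daily, with vehicle controls. Tumor area and tumor weight expressed relative to vehicle as T/C_rel.area and T/C_weight.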

[21] = system: SK-MEL3; assay: Antitumor activity against human SK-MEL3 cells xenografted in NMRI nude mouse assessed as tumor growth inhibition by measuring tumor to control ratio at 50 mg/kg, po administered once daily for 44 days; type: functional; details: time 44 day; procedure, shortened: as §6
[22] = system: SK-MEL3; assay: Antitumor activity against human SK-MEL3 cells xenografted in NMRI nude mouse assessed as tumor growth inhibition at 50 mg/kg, po administered once daily for 44 days; type: functional, organism-based; details: time 44.0 day; procedure, shortened: as §6
[23] = system: SK-MEL3; assay: Antitumor activity against human SK-MEL3 cells xenografted in NMRI nude mouse assessed as tumor growth inhibition at 20 mg/kg, po administered twice daily for 44 days; type: functional, organism-based; details: time 44.0 day; procedure, shortened: as §6
[24] = system: SK-MEL3; assay: Antitumor activity against human SK-MEL3 cells xenografted in NMRI nude mouse assessed as tumor growth inhibition at 10 mg/kg, po administered twice daily for 44 days; type: functional, organism-based; details: time 44.0 day; procedure, shortened: as §6
[25] = molecular target: Voltage-gated inwardly rectifying potassium channel KCNH2 (Homo sapiens, UniProt Q12809); assay: Binding affinity to hERG (unknown origin); type: toxicity
[26] = Efflux ratio of permeability in human Caco-2 cells; type: ADME, cell-based
Procedure, shortened: (§7)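 Caco2 monolayer permeability measured in the apical-to-basolateral and basolateral-to-apical directions, in nm/s. Efflux ratio calculated as B-A over A-B.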

[27] = Permeability across basolateral to apical side in human Caco-2 cells; type: ADME, cell-based; details: read-out: permeability; procedure, shortened: as §7
[28] = Permeability across apical to basolateral side in human Caco-2 cells; type: ADME, cell-based; details: read-out: permeability; procedure, shortened: as §7
[29] = Solubility of the compound; type: physicochemical
[30] = molecular target: Cytochrome P450 2D6 (Homo sapiens, UniProt P10635); assay: Inhibition of CYP2D6 (unknown origin); type: ADME
Procedure, shortened: (§8)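 CYP450 inhibition panel covering CYP1A2, 2C8, 2C9, 2D6 and 3A4, with compound tested at high concentrations.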

[31] = molecular target: Cytochrome P450 3A4 (Homo sapiens, UniProt P08684); assay: Inhibition of CYP3A4 (unknown origin); type: ADME; procedure, shortened: as §8
Cytochrome P450 3A4, sequence (P08684 whole entry): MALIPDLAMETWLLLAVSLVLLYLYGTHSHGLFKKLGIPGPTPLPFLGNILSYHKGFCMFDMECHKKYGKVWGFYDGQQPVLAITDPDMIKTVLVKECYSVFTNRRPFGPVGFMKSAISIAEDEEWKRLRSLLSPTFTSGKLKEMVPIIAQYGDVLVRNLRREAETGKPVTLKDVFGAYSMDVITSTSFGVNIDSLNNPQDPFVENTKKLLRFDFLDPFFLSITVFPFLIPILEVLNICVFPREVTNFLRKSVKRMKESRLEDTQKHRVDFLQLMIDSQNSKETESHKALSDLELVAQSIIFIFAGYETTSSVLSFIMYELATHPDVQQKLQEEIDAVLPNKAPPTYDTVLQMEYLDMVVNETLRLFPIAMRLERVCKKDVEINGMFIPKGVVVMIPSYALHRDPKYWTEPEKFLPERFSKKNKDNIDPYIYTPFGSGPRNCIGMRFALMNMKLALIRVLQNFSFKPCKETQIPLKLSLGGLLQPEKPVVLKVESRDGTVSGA

[32] = molecular target: Cytochrome P450 2C9 (Homo sapiens, UniProt P11712); assay: Inhibition of CYP2C9 (unknown origin); type: ADME; procedure, shortened: as §8
[33] = molecular target: Cytochrome P450 1A2 (Homo sapiens, UniProt P05177); assay: Inhibition of CYP1A2 (unknown origin); type: ADME; procedure, shortened: as §8
Cytochrome P450 1A2, sequence (P05177 whole entry): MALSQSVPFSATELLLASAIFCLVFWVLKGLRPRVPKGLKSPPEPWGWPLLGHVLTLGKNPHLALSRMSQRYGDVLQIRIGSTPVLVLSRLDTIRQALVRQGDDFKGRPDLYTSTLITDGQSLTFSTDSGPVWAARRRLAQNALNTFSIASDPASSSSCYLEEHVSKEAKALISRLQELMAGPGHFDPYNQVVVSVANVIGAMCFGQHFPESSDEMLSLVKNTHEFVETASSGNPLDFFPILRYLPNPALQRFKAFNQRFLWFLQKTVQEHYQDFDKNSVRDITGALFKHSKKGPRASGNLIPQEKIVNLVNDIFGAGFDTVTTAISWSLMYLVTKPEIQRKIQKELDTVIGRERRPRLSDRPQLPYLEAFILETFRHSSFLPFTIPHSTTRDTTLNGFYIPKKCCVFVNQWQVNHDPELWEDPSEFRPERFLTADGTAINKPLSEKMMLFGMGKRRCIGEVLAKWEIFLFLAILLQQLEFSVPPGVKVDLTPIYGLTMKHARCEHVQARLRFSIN

[34] = molecular target: Cytochrome P450 2C8 (Homo sapiens, UniProt P10632); assay: Inhibition of CYP2C8 (unknown origin); type: ADME; procedure, shortened: as §8
[35] = molecular target: High affinity cGMP-specific 3',5'-cyclic phosphodiesterase 9A (Homo sapiens) (UniProt O76083); assay: Inhibition of PDE9A (unknown origin) by 3H-cAMP scintillation proximity assay
[36] = molecular target: 3',5'-cyclic-AMP phosphodiesterase 7B (Homo sapiens) (UniProt Q9NP56); assay: Inhibition of PDE7B (unknown origin) by 3H-cAMP scintillation proximity assay
[37] = molecular target: High affinity cAMP-specific and IBMX-insensitive 3',5'-cyclic phosphodiesterase 8A (Homo sapiens) (UniProt O60658); assay: Inhibition of PDE8A (unknown origin) by 3H-cAMP scintillation proximity assay
[38] = species: Homo sapiens; assay: Inhibition of PDE1 (unknown origin) by 3H-cAMP scintillation proximity assay
[39] = molecular target: cGMP-dependent 3',5'-cyclic phosphodiesterase (Homo sapiens) (UniProt O00408); assay: Inhibition of PDE2A (unknown origin) by 3H-cAMP scintillation proximity assay
cGMP-dependent 3',5'-cyclic phosphodiesterase (Homo sapiens), sequence (O00408 whole entry): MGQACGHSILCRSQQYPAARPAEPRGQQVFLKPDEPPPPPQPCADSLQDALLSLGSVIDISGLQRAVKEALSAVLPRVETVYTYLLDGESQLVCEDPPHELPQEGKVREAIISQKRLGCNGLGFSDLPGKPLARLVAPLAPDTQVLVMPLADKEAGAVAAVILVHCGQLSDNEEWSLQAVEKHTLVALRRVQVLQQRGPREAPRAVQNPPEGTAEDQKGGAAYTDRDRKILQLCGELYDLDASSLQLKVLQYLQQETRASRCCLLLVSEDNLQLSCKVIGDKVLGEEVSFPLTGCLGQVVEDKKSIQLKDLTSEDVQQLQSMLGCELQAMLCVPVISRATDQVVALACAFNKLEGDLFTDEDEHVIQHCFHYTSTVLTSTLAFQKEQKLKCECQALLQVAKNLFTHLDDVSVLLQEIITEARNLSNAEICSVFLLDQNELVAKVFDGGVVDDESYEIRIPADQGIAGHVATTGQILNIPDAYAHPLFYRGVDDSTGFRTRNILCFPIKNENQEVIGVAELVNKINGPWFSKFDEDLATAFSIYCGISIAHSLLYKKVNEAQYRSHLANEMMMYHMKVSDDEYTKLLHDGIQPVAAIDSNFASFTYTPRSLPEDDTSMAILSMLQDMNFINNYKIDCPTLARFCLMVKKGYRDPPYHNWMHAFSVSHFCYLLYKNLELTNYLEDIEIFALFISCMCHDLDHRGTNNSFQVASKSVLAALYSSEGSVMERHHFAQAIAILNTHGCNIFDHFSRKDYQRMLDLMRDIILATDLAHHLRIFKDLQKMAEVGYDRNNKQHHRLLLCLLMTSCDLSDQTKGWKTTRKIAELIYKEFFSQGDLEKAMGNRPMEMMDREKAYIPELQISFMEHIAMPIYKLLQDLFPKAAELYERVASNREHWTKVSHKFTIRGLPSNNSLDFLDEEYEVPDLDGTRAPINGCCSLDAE

[40] = system: HeLa; assay: Cytotoxicity against human HeLa cells assessed as cell growth inhibition measured after 48 hrs by […] reagent based assay; type: functional
[41] = Selectivity ratio, ratio of IC50 for human PDE3A to EC50 for cytotoxicity against human HeLa cells
[42] = Selectivity ratio, ratio of IC50 for human PDE3B to EC50 for cytotoxicity against human HeLa cells
[43] = Inhibition of PDE in human HeLa cells; type: cell-based

IC50 [4]: 25 nM | IC50 [5]: 100 nM | Activity [6]: Active | remaining at 1 h [7]: 95% | remaining at 1 h, 1 µM [8]: 23% | fraction unbound at 5 h [9]: 0.13 | fraction unbound at 5 h [10]: 0.08 | remaining at 5 h [11]: 85% | remaining at 5 h [12]: 87%
SMILES: CCN(CC)c1ccc(C2=NNC(=O)CC2C)cc1[N+](=O)[O-] (stereo unspecified)
EC50 [1]: 12 nM | Activity [2]: inactive | Activity [3]: inactive | Activity [13]: inactive

inhibition [14]: inactive | inhibition [15]: inactive | inhibition [16]: inactive | efflux ratio [26]: 0.71 | Papp B→A [27]: 19.8 ×10⁻⁶ cm/s | Papp A→B [28]: 27.9 ×10⁻⁶ cm/s | solubility [29]: 1000 µM (≈ 291 µg/mL) | inhibition (INH) [30]: Not Active | inhibition (INH) [31]: Not Active | inhibition (INH) [32]: Not Active | inhibition (INH) [33]: Not Active | inhibition (INH) [34]: Not Active | inhibition [35]: inactive | inhibition [36]: inactive | inhibition [37]: inactive | inhibition [38]: inactive | inhibition [39]: inactive | IC50 [4]: 10 nM | Activity [6]: Active
SMILES: C[C@@H]1CC(=O)NN=C1c1ccc(N2CCOCC2)c(F)c1
Activity [17]: Non-Toxic | Activity [18]: Non-Toxic | Activity [19]: Non-Toxic | T/C [20]: 0.16 | T/C [21]: 0.09 | TGI [22]: Active | TGI [23]: Active | TGI [24]: Active | Activity [25]: Not Active | EC50 [1]: 1.3 nM | Activity [2]: inactive | EC50 [40]: 1.6 nM | Activity [3]: inactive | Ratio IC50/EC50 [41]: 2.4 | Ratio IC50/EC50 [42]: 2.4 | Activity [13]: inactive

IC50 [43]: 0.25 nM
SMILES: COc1cc2c(cc1OC)-c1c/c(=N\c3c(C)cc(C)cc3C)n(C)c(=O)n1CC2 [TREQUINSIN HYDROCHLORIDE]
Activity [2]: inactive | Activity [3]: inactive
